Ends that are not written are not given here.
Experiments:
[1] = test system: human pleural mesothelial cells (CRL-9444); assay: IL-6 ELISA, cytokine-stimulated mesothelial cells; type: cell-based; details: for cytokine-induced IL-6 expression, time and dose dependence: 0.1, 1, or 10 ng/mL cytokine, 2, 6, 12, 24 h, triplicate
How it was run: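 Human pleural mesothelial cells were grown in supplemented Medium199 with 10% FBS and held 24 h in serum-free medium before cytokine (IL-1β or TNF-α) and/or test compound treatment. Media IL-6 was measured by sandwich ELISA at room temperature with 300 rpm shaking and ABTS substrate. Absorbance was read at 405 nm minus 650 nm every 5 min for 50 min. Samples were run in triplicate and normalised to cell number by Hoechst 33342 DNA stain.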

[2] = test system: hnRNPA0 in mesothelial cells; assay: Western blot, hnRNPA0 phosphorylation; type: cell-based, human; details: 1 ng/ml IL-1β
How it was run: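 Human pleural mesothelial cell line grown to confluence, serum-starved 24 h, then given 1 ng/ml IL-1β with or without test compound (1000 or 3000 µM), added together, for 6 and 12 h. Lysed in urea/phosphatase-inhibitor buffer. 20 µg protein run on 12% gels, probed for phospho-hnRNPA0 (Ser84) and β-actin, detected by infrared imaging. Band intensity normalized to β-actin.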

MK2 = details: ref [35]; cited from earlier work
[3] = test system: HSPB1 in human keloid fibroblasts; details: ref [36]; cited from earlier work
kinase = details: cited from earlier work
[4] = effect of the CPP sequence; ref [37]; cited from earlier work
[5] = biological target: human recombinant MK2 (h) (Homo sapiens, UniProt P49137); assay: Radiometric MK2 kinase inhibition; type: biochemical
Sequence of human recombinant MK2 (h) (P49137 whole entry): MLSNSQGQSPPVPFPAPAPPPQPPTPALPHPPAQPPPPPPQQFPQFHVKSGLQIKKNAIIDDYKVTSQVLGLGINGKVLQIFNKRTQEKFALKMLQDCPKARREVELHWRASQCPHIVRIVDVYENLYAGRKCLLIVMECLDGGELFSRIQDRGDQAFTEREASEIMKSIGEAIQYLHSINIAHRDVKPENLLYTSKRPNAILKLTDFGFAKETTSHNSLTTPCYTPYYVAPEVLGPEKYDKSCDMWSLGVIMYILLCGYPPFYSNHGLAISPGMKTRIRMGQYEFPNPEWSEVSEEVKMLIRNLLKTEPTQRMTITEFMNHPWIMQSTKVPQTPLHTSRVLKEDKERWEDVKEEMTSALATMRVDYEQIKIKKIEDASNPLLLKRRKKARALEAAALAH

rat colon anastomosis [6] = assay: Anastomotic healing: hydroxyproline assay; type: in vivo; details: single treatment at surgery, both time points (4 and 10 days)
rat colon anastomosis [7] = details: in vivo
[8] = rat
mesothelial cells = details: ref [37]; cited from earlier work

IL-1β: interleukin-1β (Peprotech), stimulating cytokine
IL-6 expression after six hours, all three concentrations ([1]; 0.1, 1, 10 ng/mL IL-1β, 6 h): significantly increased IL-6 expression after six hours (p<0.05) | cytokine-induced IL-6 expression, time and dose dependence [1]: increased IL-6 expression in a time- and dose-dependent manner | IL-6 expression at 24 hours, two higher concentrations ([1]; 1 and 10 ng/mL IL-1β, 24 h): induced similar levels of IL-6 expression | upregulation of phosphorylated hnRNPA0 ([2]; 6 h, compared to controls, normalized to β-actin): 2 fold | phosphorylation of hnRNPA0 at 12 hours ([2]; 12 h): no longer upregulates the phosphorylation of hnRNPA0

KKKALNRQLGVAA [Hayess and Benndorf peptide]
MK2 activity in vitro (MK2): does inhibit MK2 activity in vitro

TNF-α
IL-6 expression, 0.1 ng/mL ([1]; 0.1 ng/mL TNF-α): rarely produced significant increases in IL-6 | IL-6 expression, 1 ng/mL ([1]; 1 ng/mL TNF-α, versus untreated control): did not always significantly upregulate IL-6 expression above the untreated control | cytokine-induced IL-6 expression, time and dose dependence [1]: increased IL-6 expression in a time- and dose-dependent manner | IL-6 induction potency relative to IL-1β ([1]; excluding 24-hour time point for the highest TNF-α dose): less potent inducer of IL-6 expression than IL-1β

WLRRIKAWLRRIKALNRQLGVAA
HSPB1 phosphorylation [3]: inhibited HSPB1 phosphorylation in human keloid fibroblasts | kinase specificity (kinase; effect of the CPP sequence, ref [37]): dramatically decreased the kinase specificity of the peptide | toxicity [4]: increased its associated toxicity

YARAAARQARA
peptide specificity conferred by the CPP (kinase; ref [38]): maximizes peptide specificity

YARAAARQARAKALARQLGVAA-NH2 [MMI-0100]
IC50 [5]: 22 µM | intestinal hydroxyproline content in words (rat colon anastomosis [6]): did not significantly affect rat weight gain, anastomosis bursting pressure or intestinal hydroxyproline (OHP) content at either time point | anastomosis bursting pressure in words (rat colon anastomosis [7]): did not significantly affect rat weight gain, anastomosis bursting pressure | in vivo side effects [8]: no obvious in vivo side effects | animals lost from the treatment group ([8]; in vivo): One animal was lost | complications of anastomosis ([8]; in vivo): did not cause any of these complications | highest concentration used versus toxic dose for mesothelial cells (mesothelial cells): well below the toxic dose for mesothelial cells

— article PMC3112262 (The Journal of surgical research, 2011)
